PolyA inh = inhibitors of polyadenylation in S. cerevisiae. S. cerevisiae SKY197-pL101 polyadenylation reporter, beta-gal luminescence; efflux-impaired pdr1/pdr3 knockout yeast; score 100 = 6 SD above DMSO. activity score, % at 12 µM. 300,000 compounds, 0.02% hits;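 active = lowest replicate activity score at least 50, where 100 means six control SD above control mean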;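 note: yeast exposed to compound for 9 h at 30 °C; higher score means more reporter readthrough which indicates perturbed polyadenylation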
AHR act = human AHR activation | AHR-responsive luciferase reporter cells, luminescence | 320,000 compounds, 2.5% hits | P35869 | activation, % at 5 µM; in the data active = activation above about 47%
Arr AP2 block = blocks beta-arrestin peptide binding to AP2 adaptin. FITC-arrestin peptide / GST-AP2 beads, flow cytometry; AP2 beta2 appendage carries R879A mutation. inhibition, % at 10 µM. 340,000 compounds, 0.31% hits. AID 504490;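 active = inhibition above a set limit, near 3 SD of compounds lacking own fluorescence, cut at about 54% in these data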
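system = GST-tagged AP2 beta2-adaptin appendage (R879A) on 4 µm glutathione beads | reagent = FITC-labelled arrestin peptide probe, 50 nM final | schedule = compound with beads 12 min RT, then probe 1 h RT | signal = HyperCyt-sampled flow cytometry, FL1 channel, ex 488/em 535 nm | read-out = percent response from loss of bead-bound FITC fluorescence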
UCH37 DUB inh = human UCH37 deubiquitinating enzyme inhibition | Q9Y5K5 | purified proteasome/UCH37, Ub-AMC cleavage fluorescence | inhibition, % (test concentration not listed) | 330,000 compounds, 0.33% hits;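 active = mean inhibition over replicate wells above about 20%, limit read from the data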
Target sequence (Q9Y5K5 whole entry, looked up): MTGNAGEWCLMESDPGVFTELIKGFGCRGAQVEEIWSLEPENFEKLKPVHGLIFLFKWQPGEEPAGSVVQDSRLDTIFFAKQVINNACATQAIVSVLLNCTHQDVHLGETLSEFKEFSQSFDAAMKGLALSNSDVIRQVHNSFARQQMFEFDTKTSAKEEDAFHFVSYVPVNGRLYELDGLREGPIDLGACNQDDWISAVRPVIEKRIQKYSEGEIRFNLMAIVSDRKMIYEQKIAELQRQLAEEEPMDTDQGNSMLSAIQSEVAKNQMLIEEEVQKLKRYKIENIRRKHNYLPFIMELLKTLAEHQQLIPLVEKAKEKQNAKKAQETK
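Test system – human UCH37 enzyme supplied as purified proteasome complex · Incubation – 30 min preincubation with enzyme, 25 min cleavage at room temperature · Detection – AMC fluorescence from Ub-AMC cleavage, excitation 355 nm, emission 460 nm · Benchmarks – no-proteasome wells (full inhibition) and compound-free wells (no inhibition)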
APOBEC3G inh = blocks human APOBEC3G single-stranded DNA deamination; Q9HC16; recombinant A3G, ssDNA deamination FAM/TAMRA fluorescence; inhibition, % at 20 µM; 330,000 compounds, 0.28% hits; AID 493012;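 active = inhibition of at least 40% at 20 µM, with no more than 30% in the related APOBEC3A deaminase screen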
A3A deaminase = human APOBEC3A DNA deaminase inhibition | P31941 | recombinant A3A, FAM/TAMRA ssDNA deamination fluorescence | inhibition, % at 20 µM | 330,000 compounds, 0.41% hits;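 active = at least 40% inhibition at 20 µM here, with at most 30% in a related deaminase screen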
Target sequence (P31941 whole entry, looked up): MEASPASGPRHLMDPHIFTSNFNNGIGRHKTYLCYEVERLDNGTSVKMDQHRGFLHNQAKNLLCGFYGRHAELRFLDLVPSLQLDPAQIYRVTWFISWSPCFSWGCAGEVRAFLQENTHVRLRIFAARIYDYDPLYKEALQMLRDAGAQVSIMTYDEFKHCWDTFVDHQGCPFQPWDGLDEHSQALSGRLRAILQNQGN
Large screens that a line does not name were inactive. Sampled rows, rich in hits. Any-hit rate of the full collection: about 3.4%.

COc1cc(/C(C#N)=C/c2ccccc2)c([N+](=O)[O-])cc1OC	AHR act 47
NC(=NOCc1ccccc1)c1nonc1N	none (no result: PolyA inh, AHR act, Arr AP2 block, APOBEC3G inh, A3A deaminase)
O=C(Nc1ccc(C(=O)c2ccccc2)cc1)c1ccccc1	none
COc1ccc(OC)c(/C=C/c2nc3ccccc3[nH]c2=O)c1	AHR act 60
O=C(Nc1ccc(OC(F)(F)F)cc1)c1cnc2n(c1=O)CCS2	AHR act 66.5
CCOP(=O)(OCC)C(=NOC(=O)c1ccc(Cl)cc1Cl)C(N)=O	none (no result: PolyA inh, AHR act, Arr AP2 block, APOBEC3G inh, A3A deaminase)
O=C(NN=C/C=C/c1ccc(Br)cc1)c1ccc2c(c1)OCO2	none (no result: PolyA inh, AHR act, Arr AP2 block, APOBEC3G inh, A3A deaminase)
NC(=O)N1N=C2/C(=C/c3ccccc3)CCCC2C1c1ccccc1 (configuration not stated)	AHR act 59
CC(=NNC(=O)CSCc1cccc(Br)c1)c1ccc([N+](=O)[O-])cc1	none (no result: PolyA inh, AHR act, Arr AP2 block, APOBEC3G inh, A3A deaminase)
COc1ccccc1/C=C/C=Nn1c(-c2cc(C)[nH]n2)n[nH]c1=S	none (no result: PolyA inh, AHR act, Arr AP2 block, APOBEC3G inh, A3A deaminase)
CCOC(=O)N1CCN(C(=O)CSCC(=O)Nc2nc(-c3ccc(C)cc3)cs2)CC1	none
O=C(NCCCc1ccccc1)Nc1cccc(Cl)c1	none
Clc1cccc(-c2nc(NCCCN3CCOCC3)c3ccccc3n2)c1	none
Cc1cccc(NC(=O)c2ccc3nccnc3c2)n1	AHR act 48.4
O=c1[nH]c(CSc2nnc3ccccn23)nc2ccccc12	none
CCOc1ccccc1NC(=O)c1cc(SC)ccc1Cl	AHR act 72
COc1ccc(NC(=S)NC(=O)Cc2ccccc2)c(OC)c1	AHR act 48
COc1ccccc1Oc1ccc(-c2cnc3ccccc3n2)cc1[N+](=O)[O-]	AHR act 55.5
Cc1cccc(OCC(=O)N/N=C/c2cn[nH]c2-c2ccc(Cl)c(Cl)c2)c1	AHR act 47 (no result: UCH37 DUB inh)
COc1ccc(S(=O)(=O)C(C#N)c2nc3ccccc3nc2N2CCCCC2)cc1 (configuration not stated)	APOBEC3G inh 41
Cc1ccc(-c2nc(NCCN3CCOCC3)c3ccccc3n2)cc1	AHR act 66
CCCN(Cc1cc2cc(OC)ccc2[nH]c1=O)C(=O)c1ccco1	none
COc1cccc(C=NNC(=O)C(=O)NCc2ccco2)c1O	none (no result: PolyA inh, AHR act, Arr AP2 block, APOBEC3G inh, A3A deaminase)
Cc1nn(Cc2ccccc2)c(Cl)c1/C=N/NC(=O)c1cccnc1	AHR act 52.0 (no result: UCH37 DUB inh)
COc1ccc(-c2csc(/C=C/c3ccc4c(c3)OCO4)n2)cc1OC	AHR act 53.8
COCCN1C(=O)N[C@@H](c2ccc(Br)cc2)C(C(=O)OC)=C1C	none (no result: Arr AP2 block)
O=C(CSCC(=O)N1CCOCC1)Nc1nc(-c2ccc3c(c2)OCO3)cs1	AHR act 49.6
Cc1nc2c(n1O)CCCC2=NO	none (no result: PolyA inh, AHR act, Arr AP2 block, APOBEC3G inh, A3A deaminase)
Brc1ccc(-c2csc(-c3c[nH]c4ccccc34)n2)cc1	AHR act 78
Cc1ccc(-c2nsc(SCC(=O)NCc3ccc4c(c3)OCO4)n2)cc1	none
CCNC(=S)NN=Cc1ccc(OCC(=O)Nc2ccc(OC)cc2)c(OC)c1	none (no result: PolyA inh, AHR act, Arr AP2 block, APOBEC3G inh, A3A deaminase)
CC(=O)Nc1ccc(NC(=O)CSc2nc3c([nH]c4ccccc43)c(=O)n2-c2ccccc2F)cc1	AHR act 58
Cc1ccc(N(CCCCN2C(=O)c3ccccc3C2=O)C(=O)c2cccc([N+](=O)[O-])c2)cc1	none
CCOc1ccccc1-c1nc(C(N)=O)c2[nH]c(=O)n(-c3ccc(F)cc3)c2n1	AHR act 72
COc1cc(/C=C(\C#N)c2nc3ccc(C)cc3[nH]2)cc([N+](=O)[O-])c1O	UCH37 DUB inh 24 (no result: PolyA inh, AHR act, APOBEC3G inh, A3A deaminase)
CCOC(=O)N1CCN(C(=O)CSCC(=O)Nc2nc(-c3ccc4c(c3)OCO4)cs2)CC1	AHR act 63.3 (no result: PolyA inh)
Cc1cc2nc(-c3ccc(SCC(=O)Nc4nccs4)nc3)[nH]c2cc1C	none (no result: PolyA inh, AHR act, UCH37 DUB inh, APOBEC3G inh, A3A deaminase)
Cc1noc(/C=C/Nc2ccc(F)cc2F)c1[N+](=O)[O-]	AHR act 64.0 (no result: UCH37 DUB inh)
CCOCCCn1c(SCC(=O)NCc2ccc3c(c2)OCO3)nc2ccccc2c1=O	AHR act 70
O=c1c2ccccc2nc(-c2ccco2)n1N=Cc1ccccc1O	none (no result: PolyA inh, AHR act, Arr AP2 block, APOBEC3G inh, A3A deaminase)
COc1ccc(OC)c(C=NNC(=O)CSc2nnc(C)n2-c2ccccc2)c1	none (no result: PolyA inh, AHR act, Arr AP2 block, APOBEC3G inh, A3A deaminase)
C#CCOn1c(-n2nc(C)cc2C)nc2ccccc2c1=O	none
O=C(COC(=O)c1ncc(Cl)c(Cl)c1Cl)Nc1ccc(Cl)cn1	AHR act 66.4

Screens from PubChem BioAssay.
